From ChEMBL document CHEMBL3792272, “Discovery of Potent and Orally Active Lipoprotein-Associated Phospholipase A2 (Lp-PLA2) Inhibitors as a Potential Therapy for Diabetic Macular Edema” (J Med Chem, 2016)

What was measured:
Assay type in all cases: ADME, organism-based
[1] = Cmax in Sprague-Dawley rat at 50 mg/kg, po after 0.5 to 24 hrs by LC-MS/MS analysis; design: dose 50 mg/kg, route oral; conditions: in vivo
[2] = Tmax in Sprague-Dawley rat at 50 mg/kg, po after 0.5 to 24 hrs by LC-MS/MS analysis; conditions: in vivo
[3] = AUC (0 to 24 hrs) in Sprague-Dawley rat at 50 mg/kg, po after 0.5 to 24 hrs by LC-MS/MS analysis; design: time < 24 hr, dose 50 mg/kg, route oral; conditions: in vivo
[4] = AUC (0 to 24 hrs) in Sprague-Dawley rat at 10 mg/kg, iv after 5 mins to 24 hrs by LC-MS/MS analysis; design: time < 24 hr, dose 10 mg/kg, route intravenous; conditions: in vivo
Method in brief: (§1)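 Male SD rats, n=5 per group, single iv bolus: 5 mg/kg in 5% DMSO/5% Tween-80 in saline, or 10 mg/kg tartrate salt in water. Plasma sampled predose and at 5, 15, 30 min and 1, 3, 5, 7, 24 h. Drug measured by LC-MS. Parameters by noncompartmental analysis of mean concentrations.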

[5] = Volume of distribution at steady state in Sprague-Dawley rat at 10 mg/kg, iv after 5 mins to 24 hrs by LC-MS/MS analysis; conditions: in vivo, read-out: Vdss; method in brief: as §1

Cmax [1]: 115 ng/mL | Tmax [2]: 4.2 h | AUC(0-t) at 24 h [3]: 1300 ng·h/mL | AUC(0-t) at 24 h [4]: 1200 ng·h/mL | Vd [5]: 34.4 L/kg
SMILES: CCN(CC)CCN(Cc1ccc(-c2ccc(C(F)(F)F)cc2)cc1)C(=O)Cn1c(SCc2ccc(F)cc2)nc(=O)c2c1CCC2 [DARAPLADIB]
